The values that follow come from ChEMBL document CHEMBL1649436, “Antiviral activity of MK-4965, a novel nonnucleoside reverse transcriptase inhibitor” (Antimicrob Agents Chemother, 2009).

SMILES strings stand for the structures.

Data set [1] concerns Human immunodeficiency virus 1. In words: Antiviral activity against HIV1 clade G harboring mutant reverse transcriptase relative to HIV1 CNDO with wild type reverse transcriptase. It is filed as functional.
In data set [2] the test system is Human immunodeficiency virus 1. In words: Antiviral activity against NRTI-resistant HIV1 harboring mutant reverse transcriptase relative to HIV1 CNDO with wild type reverse transcriptase. It is filed as functional. The gist of the method:
(§1)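 Single-cycle PhenoScreen assay run by Monogram Biosciences, using viruses carrying RT sequences from clinical isolates, subtypes/CRFs or PI/NRTI-resistant clade B viruses; nine serial drug concentrations; activity expressed relative to drug-sensitive reference strain CNDO (protease and RT from NL4-3), with multidrug-resistant MDRC4 as assay-performance control.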

For data set [3], the system named is Human immunodeficiency virus 1. In words: Antiviral activity against HIV1 CRF17_BF harboring mutant reverse transcriptase relative to HIV1 CNDO with wild type reverse transcriptase. The class given is functional. The gist of the method: as §1
Data set [4] deals with Human immunodeficiency virus 1. In words: Antiviral activity against HIV1 clade B harboring mutant reverse transcriptase relative to HIV1 CNDO with wild type reverse transcriptase. It is filed as functional.
Data set [5] relates to Human immunodeficiency virus 1. The data set can be described thus: Antiviral activity against HIV1 CRF02_AG harboring mutant reverse transcriptase relative to HIV1 CNDO with wild type reverse transcriptase. It is filed as functional. The gist of the method:
as §1

Data set [6] has as its system Human immunodeficiency virus 1. In words: Antiviral activity against HIV1 CRF01_AE harboring mutant reverse transcriptase relative to HIV1 CNDO with wild type reverse transcriptase. It is filed as functional. The gist of the method: as §1
Data set [7] has as its system Human immunodeficiency virus 1. In words: Antiviral activity against HIV1 clade C harboring mutant reverse transcriptase relative to HIV1 CNDO with wild type reverse transcriptase. It is filed as functional.
Data set [8] has as its system Human immunodeficiency virus 1. In words: Antiviral activity against PI-resistant HIV1 harboring mutant reverse transcriptase relative to HIV1 CNDO with wild type reverse transcriptase. The class given is functional. The gist of the method: as §1
Data set [9] deals with Human immunodeficiency virus 1. In words: Antiviral activity against HIV1 clade D harboring mutant reverse transcriptase relative to HIV1 CNDO with wild type reverse transcriptase. The class given is functional.
The test system of data set [10] is Human immunodeficiency virus 1. The data set can be described thus: Antiviral activity against NRTI-, PI-resistant HIV1 harboring mutant reverse transcriptase relative to HIV1 CNDO with wild type reverse transcriptase. The class given is functional. The gist of the method:
as §1

In data set [11] the test system is Human immunodeficiency virus 1. In words: Antiviral activity against HIV1 clade A harboring mutant reverse transcriptase relative to HIV1 CNDO with wild type reverse transcriptase. It is filed as functional.
The test system of data set [12] is Human immunodeficiency virus 1. The data set can be described thus: Antiviral activity against HIV1 clade F1 harboring mutant reverse transcriptase relative to HIV1 CNDO with wild type reverse transcriptase. It is filed as functional.
Data set [13] has as its system Human immunodeficiency virus 1. In words: Antiviral activity against HIV1 clade H harboring mutant reverse transcriptase relative to HIV1 CNDO with wild type reverse transcriptase. It is filed as functional.
Data set [14] relates to Human immunodeficiency virus 1. The data set can be described thus: Antiviral activity against HIV1 isolate R8 harboring reverse transcriptase K103N mutant infected in human MT4 cells assessed as inhibition of viral replication after 72 hrs in presence of 10% FBS. The class given is functional. Particulars: Human immunodeficiency virus 1, isolate R8, MT4, 72 h. The gist of the method: (§2)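 Multiple-cycle assay: MT-4 cells (2.5 × 10^5) infected with R8-based virus at low MOI, no inhibitor, 24 h at 37°C, 5% CO2; washed, reseeded at 5 × 10^4 cells in RPMI 1640 with 10% FBS or 50% type AB human serum; threefold serial dilutions from 833 nM to 0.32 nM; 72 h; p24 in medium by AlphaScreen; EC95 = lowest concentration giving ≥95% p24 reduction versus untreated.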

For data set [15], the system named is Human immunodeficiency virus 1. The data set can be described thus: Antiviral activity against HIV1 isolate R8 harboring reverse transcriptase Y181C mutant infected in human MT4 cells assessed as inhibition of viral replication after 72 hrs in presence of 50% human serum. It is filed as functional. The following applies: Human immunodeficiency virus 1, isolate R8, MT4, 72 h. The gist of the method: as §2

Data set [16] has as its system Human immunodeficiency virus 1. In words: Antiviral activity against HIV1 isolate R8 harboring reverse transcriptase L100I and K103N mutant relative to drug-sensitive HIV1 CNDO. The class given is functional.
Data set [17] relates to Human immunodeficiency virus 1. In words: Antiviral activity against HIV1 isolate R8 harboring reverse transcriptase F227C mutant relative to drug-sensitive HIV1 CNDO. The class given is functional.
The test system of data set [18] is Human immunodeficiency virus 1. The data set can be described thus: Antiviral activity against HIV1 isolate R8 harboring wild type reverse transcriptase infected in human MT4 cells assessed as inhibition of viral replication after 72 hrs in presence of 50% human serum. The class given is functional. The following applies: Human immunodeficiency virus 1, isolate R8, MT4, 72 h. The gist of the method:
as §2

Data set [19] relates to Plasma. In words: Plasma protein binding in healthy human at 200 mg/kg. It is filed as ADME, organism-based. The arrangement: dose 200 mg/kg. Particulars: in vivo.
Data set [20] concerns Human immunodeficiency virus 1. The data set can be described thus: Antiviral activity against HIV1 isolate R8 harboring reverse transcriptase Y181C and K103N mutant relative to drug-sensitive HIV1 CNDO. The class given is functional.
For data set [21], the system named is Human immunodeficiency virus 1. The data set can be described thus: Antiviral activity against HIV1 isolate R8 harboring reverse transcriptase Y181I mutant relative to drug-sensitive HIV1 CNDO. The class given is functional.
Data set [22] concerns Human immunodeficiency virus 1. In words: Ratio of EC95 for HIV1 isolate R8 harboring reverse transcriptase K103N mutant in presence of 50% human serum to EC95 for HIV1 isolate R8 harboring wild type reverse transcriptase in presence of 50% human serum. It is filed as functional. The gist of the method:
(§3)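 Ratios of EC95 values from the MT-4 multiple-cycle assay: R8 variants infected 24 h at low MOI, then reseeded in RPMI 1640 with 10% FBS or 50% type AB human serum with threefold dilutions (833–0.32 nM) for 72 h; p24 by AlphaScreen; EC95 = lowest concentration cutting p24 ≥95% versus untreated controls.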

The subject of data set [23] is Human immunodeficiency virus 1. In words: Antiviral activity against HIV1 isolate R8 harboring reverse transcriptase Y181C mutant infected in human MT4 cells assessed as inhibition of viral replication after 72 hrs in presence of 10% FBS. It is filed as functional. The following applies: Human immunodeficiency virus 1, isolate R8, MT4, 72 h. The gist of the method:
as §2

Data set [24] concerns Human immunodeficiency virus 1. The data set can be described thus: Ratio of EC95 for HIV1 isolate R8 harboring reverse transcriptase K103N and Y181C mutant in presence of 50% human serum to EC95 for HIV1 isolate R8 harboring wild type reverse transcriptase in presence of 50% human serum. It is filed as functional. The gist of the method: as §3
Data set [25] relates to Human immunodeficiency virus 1. In words: Antiviral activity against HIV1 isolate R8 harboring wild type reverse transcriptase infected in human MT4 cells assessed as inhibition of viral replication after 72 hrs in presence of 10% FBS. The class given is functional. Particulars: Human immunodeficiency virus 1, isolate R8, MT4, 72 h. The gist of the method:
as §2

Data set [26] has as its system Human immunodeficiency virus 1. In words: Antiviral activity against HIV1 isolate R8 harboring reverse transcriptase K101P mutant relative to drug-sensitive HIV1 CNDO. It is filed as functional.
For data set [27], the system named is Human immunodeficiency virus 1. In words: Antiviral activity against HIV1 isolate R8 harboring reverse transcriptase K103N and Y181C mutant infected in human MT4 cells assessed as inhibition of viral replication after 72 hrs in presence of 10% FBS. The class given is functional. Particulars: Human immunodeficiency virus 1, isolate R8, MT4, 72 h. The gist of the method: as §2

The subject of data set [28] is Human immunodeficiency virus 1. In words: Antiviral activity against HIV1 isolate R8 harboring reverse transcriptase K103N mutant infected in human MT4 cells assessed as inhibition of viral replication after 72 hrs in presence of 50% human serum. The following applies: Human immunodeficiency virus 1, isolate R8, MT4, 72 h. It is filed as functional. The gist of the method:
as §2

Data set [29] deals with Plasma. The data set can be described thus: Plasma protein binding in HIV1 infected patient. It is filed as ADME, cell-free. Particulars: human.
The test system of data set [30] is Human immunodeficiency virus 1. In words: Ratio of EC95 for HIV1 isolate R8 harboring reverse transcriptase Y181C mutant in presence of 50% human serum to EC95 for HIV1 isolate R8 harboring wild type reverse transcriptase in presence of 50% human serum. It is filed as functional. The gist of the method: as §3
Data set [31] concerns Human immunodeficiency virus 1. The data set can be described thus: Antiviral activity against HIV1 isolate R8 harboring reverse transcriptase K103N and Y181C mutant infected in human MT4 cells assessed as inhibition of viral replication after 72 hrs in presence of 50% human serum. It is filed as functional. Particulars: Human immunodeficiency virus 1, isolate R8, MT4, 72 h. The gist of the method:
as §2

Data set [32] has as its system Human immunodeficiency virus 1. The data set can be described thus: Antiviral activity against HIV1 isolate R8 harboring reverse transcriptase M230L mutant relative to drug-sensitive HIV1 CNDO. The class given is functional.

In the case of `C[C@H](Cn1cnc2c(N)ncnc21)OCP(=O)(O)O` [TENOFOVIR ANHYDROUS], the “fold change (FC)” value in [1] stood at 0.96; in data set [2], 1.97; in data set [3], 0.83; in [4], 0.94; in [5], 0.93; in data set [6], 0.78. For the same molecule, the “fold change (FC)” value was determined as 0.97 in data set [7]; 0.82 in data set [8]; 0.74 in data set [9]; 2.43 in data set [10]; 0.95 in data set [11]; 0.96 in data set [12]. In addition, in [13], the “fold change (FC)” value was 0.67.

As to `Cc1cc(C#N)cc(C)c1Oc1nc(Nc2ccc(C#N)cc2)nc(N)c1Br` [ETRAVIRINE], the EC95 in data set [14] was 6 nM; in data set [15], 266 nM; in [18], 38 nM; in data set [23], 26 nM; in data set [25] it was 4 nM; in data set [27] it was 56 nM. Further, the concentration for an effect of 95% (EC95) in data set [28] was 43 nM; in [31], 542 nM. In addition, the fold change (FC) in data set [16] was above 10; in data set [17], above 10; in data set [20] it was above 10; in [21] it was above 10; in [22], 1.1; in data set [24] it was 14. For the same molecule, the fold change (FC) in [26] was above 10; in data set [30] it was 7; in [32] it was above 10. For the same molecule, the Activity in the data set with Plasma [19] and in the data set on Plasma [29] was above 99.5% throughout.

As to `Nc1ccn([C@@H]2CS[C@H](CO)O2)c(=O)n1` [LAMIVUDINE], the results for the “fold change (FC)” value in data set [3], in data set [5] and in data set [10] were 1.37, 1.31 and 5.96, respectively.

In the case of `O=C1Nc2ccc(Cl)cc2[C@@](C#CC2CC2)(C(F)(F)F)O1` [EFAVIRENZ], the 95% effect concentration (EC95) in data set [14] turned out to be 245 nM; in data set [15], 89 nM; in data set [18] it was 38 nM; in [23], 8.4 nM; in data set [25], 3.8 nM; in data set [27] it was 322 nM. The EC95 in data set [28] was determined as 1730 nM; in data set [31], 3390 nM. In addition, the Activity in the data set on Plasma [19] and in the data set on Plasma [29] was above 99.5% in each case.

As for `Cc1ccnc2c1NC(=O)c1cccnc1N2C1CC1` [NEVIRAPINE], the “fold change (FC)” value in data set [1] turned out to be 1.25; in [2], 0.49; in data set [3], 0.83; in [4], 1.25; in [5], 0.4; in [6], 0.67. Besides, the “fold change (FC)” value was 0.7 in data set [7]; 1.05 in data set [8]; 0.35 in [9]; 0.32 in data set [10]; 0.94 in data set [11]; 0.73 in [12]. Further, the “fold change (FC)” value in data set [13] is 0.13. Besides, the EC95 is above 8000 nM in [14]; above 8000 nM in [15]; 464 nM in data set [18]; above 8000 nM in data set [23]; 438 nM in data set [25]; above 8000 nM in data set [27]. For the same molecule, the EC95 in data set [28] and in [31] was above 8000 nM in each case.
